Results reported in ChEMBL document CHEMBL1121429, “Soft drugs. 1. Labile quaternary ammonium salts as soft antimicrobials” (J Med Chem, 1980).

Legend:
Format in all cases: functional
Pseudomonas aeruginosa [1] = assay: Sterilization time for contact germicidal efficiency (CGE) of salt was tested against at Pseudomonas aeruginosa at pH 7.0, concentration 1026 ppm
Streptococcus pyogenes [2] = assay: Sterilization time for contact germicidal efficiency (CGE) of salt was tested against at Streptococcus pyogenes at pH 7.0, concentration 1026 ppm
Streptococcus pyogenes [3] = assay: Sterilization time for contact germicidal efficiency (CGE) of salt was tested against at Streptococcus pyogenes at pH 8.0, concentration 1008 ppm
Staphylococcus aureus [4] = assay: Sterilization time for contact germicidal efficiency (CGE) of salt was tested against at Staphylococcus aureus at pH 6.0, concentration 1009 ppm
Staphylococcus aureus [5] = assay: Minimum inhibitory concentration of salt was tested against Staphylococcus aureus aureus at 0.1 M NaH2PO4 adjusted to pH 7.0
How it was run: (§1)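 Bacteria grown 18-20 h at 37 °C in tryptose phosphate broth, adjusted to OD650 0.01, then diluted into double-strength medium to about 2 × 10^5 viable organisms/mL. Compound in 0.1 M NaH2PO4 pH 7.0 was serially twofold diluted into sterile water and added 1:1 to the cultures. MIC read after 18-20 h at 37 °C, with viability, sterility and buffer controls.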

Salmonella typhimurium [6] = assay: (§2) Minimum inhibitory concentration of salt was tested against Salmonella Typhimurium […] at 0.1 M NaH2PO4 adjusted to pH 7.0; settings: Salmonella enterica
Streptococcus pyogenes [7] = assay: Minimum inhibitory concentration of salt was tested against Streptococcus pyogenes aureus at 0.1 M NaH2PO4 adjusted to pH 7.0
Bacillus subtilis = assay: Minimum inhibitory concentration of salt was tested against Bacillus subtilis at 0.1 M NaH2PO4 adjusted to pH 7.0
Streptococcus pyogenes [8] = assay: Sterilization time for contact germicidal efficiency (CGE) of salt was tested against at Streptococcus pyogenes at pH 6.0, concentration 1009 ppm
Staphylococcus aureus [9] = assay: Sterilization time for contact germicidal efficiency (CGE) of salt was tested against at Staphylococcus aureus at pH 8.0, concentration 1008 ppm
Pseudomonas aeruginosa [10] = assay: Minimum inhibitory concentration of salt was tested against Pseudomonas aeruginosa at 0.1 M NaH2PO4 adjusted to pH 7.0
Staphylococcus aureus [11] = assay: Sterilization time for contact germicidal efficiency (CGE) of salt was tested against at Staphylococcus aureus at pH 7.0, concentration 1026 ppm
Staphylococcus aureus [12] = assay: Sterilization time for contact germicidal efficiency (CGE) of salt was tested against Staphylococcus aureus at pH 7.0, concentration 1026 ppm
Pseudomonas aeruginosa [13] = assay: Sterilization time for contact germicidal efficiency (CGE) of salt was tested against at Pseudomonas aeruginosa at pH 8.0, concentration 1008 ppm
Pseudomonas aeruginosa [14] = assay: Sterilization time for contact germicidal efficiency (CGE) of salt was tested against at Pseudomonas aeruginosa at pH 6.0, concentration 1009 ppm
Staphylococcus aureus [15] = assay: Sterilization time for contact germicidal efficiency (CGE) of salt was tested against at Staphylococcus aureus at pH 8.0, concentration 1013 ppm
How it was run: (§3)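 Staphylococcus aureus ATCC 6538, overnight broth culture at 6-8 × 10^6 cfu/mL; 0.2 mL inoculated into 5 mL of buffered quaternary salt solution pre-held 30 min at room temperature. Loop subcultures (3 mm) taken at 0.5-30 min intervals into nutrient broth, incubated at 37 °C for 7 days and read daily. The endpoint is the earliest time giving a growth-free subculture.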

Staphylococcus aureus [16] = assay: Sterilization time for contact germicidal efficiency (CGE) of salt was tested against at Staphylococcus aureus at pH 6.0, concentration 1016 ppm; how it was run: as §3
Staphylococcus aureus [17] = assay: Sterilization time for contact germicidal efficiency (CGE) of salt was tested against Staphylococcus aureus at pH 7.0, concentration 896.0 ppm
How it was run: (§4)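 Test solutions of the quaternary salt in buffer stood 30 min at room temperature. 0.2 mL of overnight broth culture was added to 5 mL of solution. Inocula: S. aureus ATCC 6538 6-8 × 10^6 cfu/mL, P. aeruginosa ATCC 9027 12-13 × 10^6/mL, S. pyogenes ATCC 19615 5 × 10^6 cfu/mL. At 0.5-30 min intervals a loop was subcultured into nutrient broth and incubated 7 days at 37 °C. Sterilization time is the first interval giving no growth.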

Streptococcus pyogenes [18] = assay: Sterilization time for contact germicidal efficiency (CGE) of salt was tested against at Streptococcus pyogenes at pH 7.0, concentration 1010.9 ppm
How it was run: (§5)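 Streptococcus pyogenes ATCC 19615 overnight culture, 5 × 10^6 cfu/mL; 0.2 mL into 5 mL test solution of salt in buffer, left 30 min at room temperature beforehand. At timed intervals (0.5 to 30 min), a 3-mm loop was transferred to sterile nutrient broth and incubated at 37 °C for 7 days. Sterilization time is the shortest interval without growth; buffer-only and viability controls were run.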

Streptococcus pyogenes [19] = assay: Sterilization time for contact germicidal efficiency (CGE) of salt was tested against at Streptococcus pyogenes at pH 7.0, concentration 896.0 ppm; how it was run: as §5
Pseudomonas aeruginosa [20] = assay: Sterilization time for contact germicidal efficiency (CGE) of salt was tested against at Pseudomonas aeruginosa at pH 7.0, concentration 896.0 ppm; how it was run: as §4
Streptococcus pyogenes [21] = assay: Sterilization time for contact germicidal efficiency (CGE) of salt was tested against at Streptococcus pyogenes at pH 6.0, concentration 1016 ppm; how it was run: as §5
Streptococcus pyogenes [22] = assay: Sterilization time for contact germicidal efficiency (CGE) of salt was tested against at Streptococcus pyogenes at pH 8.0, concentration 1013 ppm; how it was run: as §5
Pseudomonas aeruginosa [23] = assay: Sterilization time for contact germicidal efficiency (CGE) of salt was tested against at Pseudomonas aeruginosa at pH 8.0, concentration 1013 ppm
How it was run: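 Pseudomonas aeruginosa ATCC 9027 overnight broth culture (12-13 × 10^6 organisms/mL); 0.2 mL added to 5 mL buffered salt solution held 30 min at room temperature. At intervals from 0.5 to 30 min, a 3-mm loop was subcultured into nutrient broth and incubated at 37 °C for 7 days. Sterilization time is the shortest interval whose subculture gave no growth.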

Staphylococcus aureus [24] = assay: Sterilization time for contact germicidal efficiency (CGE) of salt was tested against at Staphylococcus aureus at pH 7.0, concentration 1010 ppm; how it was run: as §3
Pseudomonas aeruginosa [25] = assay: Sterilization time for contact germicidal efficiency (CGE) of salt was tested against at Pseudomonas aeruginosa at pH 7.0, concentration 1010 ppm; how it was run: as §4
Staphylococcus aureus [26] = assay: Sterilization time for contact germicidal efficiency (CGE) of salt was tested against Staphylococcus aureus at pH 7.0, concentration 1010.9 ppm; how it was run: as §4
Pseudomonas aeruginosa [27] = assay: Sterilization time for contact germicidal efficiency (CGE) of salt was tested against at Pseudomonas aeruginosa at pH 6.0, concentration 1016 ppm; how it was run: as §4
Streptococcus pyogenes [28] = assay: Sterilization time for contact germicidal efficiency (CGE) of salt was tested against at Streptococcus pyogenes at pH 7.0, concentration 1010 ppm; how it was run: as §5
Pseudomonas aeruginosa [29] = assay: Sterilization time for contact germicidal efficiency (CGE) of salt was tested against at Pseudomonas aeruginosa at pH 7.0, concentration 1010.9 ppm; how it was run: as §4
Streptococcus pyogenes [30] = assay: Sterilization time for contact germicidal efficiency (CGE) of salt was tested against at Streptococcus pyogenes at pH 7.0, concentration 1035.9 ppm; how it was run: as §5
Staphylococcus aureus [31] = assay: Sterilization time for contact germicidal efficiency (CGE) of salt was tested against Staphylococcus aureus at pH 7.0, concentration 1035.9 ppm; how it was run: as §4
Salmonella typhimurium [32] = assay: as §2; settings: Salmonella enterica; how it was run: as §1; remark: listed apart in the source
Pseudomonas aeruginosa [33] = assay: Sterilization time for contact germicidal efficiency (CGE) of salt was tested against at Pseudomonas aeruginosa at pH 7.0, concentration 1035.9 ppm; how it was run: as §4

For `CCCCCCCCCCCC(=O)OC[N+]12CCN(CC1)CC2.[Cl-]`, the Time (Pseudomonas aeruginosa [1]) was 3 min, the Time (Streptococcus pyogenes [2]) was 0.5 min and the Time (Streptococcus pyogenes [3]) was 3 min. The Time (Staphylococcus aureus [4]) was 7 min, the MIC (Staphylococcus aureus [5]) was 65.5 µg/mL and the MIC (Salmonella typhimurium [6]) was 524 µg/mL. For the same compound, the MIC (Streptococcus pyogenes [7]) was 32.8 µg/mL, the MIC (Bacillus subtilis) was 32.8 µg/mL and the Time (Streptococcus pyogenes [8]) was 0.5 min. It also gave a Time (Staphylococcus aureus [9]) of 0.5 min, an MIC (Pseudomonas aeruginosa [10]) of 1050 µg/mL and a Time (Staphylococcus aureus [11]) of 0.5 min. For the same compound, the Time (Staphylococcus aureus [12]) was 0.5 min, the Time (Pseudomonas aeruginosa [13]) was 4 min and the Time (Pseudomonas aeruginosa [14]) was 0.5 min.
Work on `CCCCCCCCCCCC(=O)OC[n+]1ccccc1.[Cl-]` yielded a Time (Staphylococcus aureus [15]) of 0.5 min, a Time (Staphylococcus aureus [16]) of 1 min and a Time (Staphylococcus aureus [17]) of 0.5 min. For the same compound, the Time (Streptococcus pyogenes [18]) was 0.5 min, the Time (Streptococcus pyogenes [19]) was 0.5 min and the Time (Pseudomonas aeruginosa [20]) was 0.5 min. For the same compound, the Time (Streptococcus pyogenes [21]) was 0.5 min, the Time (Streptococcus pyogenes [22]) was 7 min and the Time (Pseudomonas aeruginosa [23]) was 2 min. The Time (Staphylococcus aureus [24]) was 0.5 min, the MIC (Pseudomonas aeruginosa [10]) was 512 µg/mL and the Time (Pseudomonas aeruginosa [25]) was 0.5 min. It also gave a Time (Staphylococcus aureus [26]) of 0.5 min, a Time (Pseudomonas aeruginosa [27]) of 0.5 min and a Time (Streptococcus pyogenes [28]) of 0.5 min. It also gave a Time (Pseudomonas aeruginosa [29]) of 0.5 min.
For `CCCCCCCC(=O)OC[n+]1ccccc1.[Cl-]`, the Time (Streptococcus pyogenes [30]) was greater than 30 min, the Time (Staphylococcus aureus [31]) was greater than 30 min and the MIC (Salmonella typhimurium [32]) was 1060 µg/mL. The Time (Pseudomonas aeruginosa [33]) was greater than 30 min.
